Compounds with a hit are over-represented: about 2.4% of the library has one in this group of screens.
dFosB act-1 = activators of delta FosB homodimer, primary screen, biochemical, fluorescence polarization, TAMRA-CDK5 oligo, single point; Protein FosB (Mus musculus), P13346; purified delta FosB; percent of positive-control signal above neutral wells; activation, % at 25 µM; 340,000 tested, 0.99% active; AID 493131, 2011;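 active means mean activation above about 17%, with every replicate also reaching it, limit read from the data, passing the limit was not always enough; inconclusive means only one of the two conditions met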
Cneo AK release = Cryptococcus neoformans cell lysis inducers, primary screen, AK release luminescence, single concentration. C. neoformans lysis, adenylate kinase release luminescence, 4 h; normalised: neutral wells 0, clomiphene wells 100. lysis activity, % at 15 µM. 360,000 tested, 0.2% active;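 active means mean lysis activity across replicates of at least 80%, whatever share of replicates individually reach that level; inactive means mean lysis activity below 80%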
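read-out = cell lysis signal | test system = log-phase Cryptococcus neoformans yeast cells | input = cells at 5 × 10^6 per mL | medium = fresh YPD growth medium | signal = luminescent adenylate kinase detection reagent | timing = 4 h at 37 °C static, read 1 h later | dosing = single dose | controls = Clomiphene as positive lysis control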
Rtt109 Vps75 = inhibitors of C. albicans Rtt109/Vps75 HAT, primary screen, biochemical, ThioGlo CoA-SH fluorescence, plate reader; Histone acetyltransferase RTT109 (Candida albicans (strain SC5314 / ATCC MYA-2876)), …; purified Rtt109/Vps75, 4 h; inhibition, % at 34.9 µM; 330,000 tested, 0.16% active; AID 540336, 2011;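 active means inhibition of at least 50% in every replicate; inconclusive means best replicate reaches 50% inhibition but some replicates fall short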
Target sequence (Q5AAJ8 whole entry, looked up): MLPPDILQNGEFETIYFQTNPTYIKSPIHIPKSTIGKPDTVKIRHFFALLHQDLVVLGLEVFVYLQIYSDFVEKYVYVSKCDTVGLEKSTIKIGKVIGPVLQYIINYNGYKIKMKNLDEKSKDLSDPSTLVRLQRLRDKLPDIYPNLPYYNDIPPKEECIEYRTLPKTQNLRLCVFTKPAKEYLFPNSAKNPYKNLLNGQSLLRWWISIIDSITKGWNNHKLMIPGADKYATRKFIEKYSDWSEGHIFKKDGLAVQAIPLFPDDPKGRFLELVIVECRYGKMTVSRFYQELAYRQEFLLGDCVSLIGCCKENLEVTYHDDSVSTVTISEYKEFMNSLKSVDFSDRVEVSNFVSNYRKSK
GSIS activator = GLuc luminescence reporter in INS-1E cells, primary screen for activators of glucose-dependent secretion of insulin; INS-1E GLuc reporter insulin secretion, 2-3 h; activation, % at 16.6 µM; 370,000 tested, 0.61% active;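 active means lowest replicate activation of at least 40%, so every replicate reaches that level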;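 further: 0% = median of neutral control wells and 100% = median of IBMX positive control wells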
HIV Env fusion = inhibitors of HIV-1 Env-driven cell-cell fusion, primary screen, HeLa-JRFL effector, CEM21 target cells, luciferase | inhibition, % at 12.3 µM | 360,000 tested, 1.1% active | AID 651610, 2012;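 active means mean replicate inhibition score of at least 50 and every replicate individually at or above 50; inconclusive means only one of the two criteria met; inactive means mean below 50 and not all replicates reaching 50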;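 further: 0% = plate neutral controls and 100% = maraviroc near 300 nM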
miR-122 sensor = miR-122 Renilla sensor signal increase in Huh7, primary screen, miR-122 inhibitor project, cell-based, single point, plate reader | 340,000 tested, 0.3% active | activation (reporter increase), % at 12.5 µM | Huh7 miR-122 Renilla luciferase sensor, 48 h; neutral wells = 0, positive control = 100 | AID 602342, 2012;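 active means mean replicate activation score at least 90 and every replicate individually at or above 90; inconclusive means only one of the two criteria met; inactive means neither criterion met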;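 further: higher luciferase means less miR-122 activity so hits act as miR-122 inhibitors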
dFosB act-2 = activators of mouse delta FosB DNA binding, confirmation, biochemical, fluorescence polarization, TAMRA-CDK5 oligo, cherry-picked samples | shares compounds with dFosB act-1 | purified delta FosB; normalised: neutral wells 0, positive control 100 | activation, % at 24.9 µM | 2,400 tested, under 10 active;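 active means highest replicate activation at or above 34% and every replicate reaching that threshold; inconclusive means meets only one of the two criteria; inactive means meets neither criterion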;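 further: higher polarization means more probe DNA bound by delta FosB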
* = called active by the depositor; i = inactive; u = inconclusive; x = not tested or not shown; [ ] = dose if it differs, or a comment.

SMILES	dFosB act-1	Cneo AK release	Rtt109 Vps75	GSIS activator	HIV Env fusion	miR-122 sensor	dFosB act-2
C[C@@H]1CCCCO[C@H](CN(C)Cc2ccc(C(F)(F)F)cc2)[C@@H](C)CN([C@H](C)CO)C(=O)c2cc(NC(=O)CCCCCC(=O)Nc3ccccc3N)ccc2O1	x	x	x	-12	x	x	x
O=C(/C=C/c1ccc(Cl)cc1)Nc1nccs1	23*	x	-2	3	-265	x	0
CCn1c(C)c(C2=CCN(S(=O)(=O)c3ccccc3)CC2)c2ccccc21	31*	0	-6	-11	9	-3	0
COc1ccc2cc(/C=N/NC(=O)c3ccc(CN(c4cccc(Cl)c4Cl)S(C)(=O)=O)cc3)c(Cl)nc2c1	46*	-1	2	1	9	4	u
CC(C)C[C@@H](CN1CCCC1CN1C(=S)NC[C@@H]1Cc1ccc(O)cc1)N1C[C@H](Cc2ccc(O)cc2)N(CC2CCCCC2)C1=S (some centres not stated)	37*	0	4	7	42	-10	7
FC(F)(F)c1cccc(NC(=S)Nc2ccc(Cl)c(Cl)c2)c1	-2	-2	-1	-36	13	-6	x
CCC1CCC(C(=O)NC(C(=O)Nc2ccc3c(c2)OCCO3)C(C)C)CC1 (configuration not stated)	24*	-3	6	x	-16	-1	9
COc1ccccc1/C=C(\NC(=O)c1ccc(OC)c(OC)c1)C(=O)Nc1cc([N+](=O)[O-])ccc1C	28*	x	41	-9	11	x	-2
C[C@@H]1CN([C@H](C)CO)C(=O)Cc2cc(NS(=O)(=O)c3ccc(F)cc3)ccc2O[C@H]1CN(C)S(=O)(=O)c1ccc(F)cc1	x	3	x	8	-5[16.7 µM]	16[16.7 µM]	x
Cc1ccc(-c2nnc(NCc3nc4ccccc4[nH]3)c3ccccc23)cc1S(=O)(=O)N1CCOCC1	56*	-1	6	x	x	4	0
COc1cc(C(=O)Nc2nc3ccc(S(C)(=O)=O)cc3s2)cc(OC)c1C	30*	6	8	7	-2	-1	1
C#CCOCCOCCOCCNc1nc(N2CCN(C(=O)[C@H](CCCN=C(N)N)n3cc(C(N)[C@@H](C)CC)nn3)CC2)nc(N2CCN(C(=O)[C@H](CCCCN)n3cc([C@@H](N)[C@H](C)CC)nn3)CC2)n1 (some centres not stated)	36*	10	54*	12	-9	-3	0
COc1ccc(CCCCCCOCc2ccccc2)cc1	0	-1	-6	-7	-27	0	x
Cc1ccc(NC(=O)c2c(C(=O)Nc3ccccc3)sc3nc(C)cc(=O)n23)cc1	32*	x	x	16	13	x	-3
COc1ccc(NC(=O)Nc2cccc3c2O[C@H](CN(C)C(=O)Nc2c(C)noc2C)[C@H](C)CN([C@H](C)CO)C3=O)cc1	x	-1	x	10	8[16.7 µM]	-7[16.7 µM]	x
Cc1ccc(C(=O)Nc2cccc(C(F)(F)F)c2)cc1NC(=O)c1c[nH]c2cc(C(F)(F)F)ccc2c1=O	1	2	4	x	x	6	x
CCn1cc(C(=O)NP(=O)(Nc2ccc(C)cc2)Nc2ccc(C)cc2)c2ccccc21	36*	0	-3	26	-12	1	-4
Cc1ccsc1/C=N/NC(=O)c1nnn(-c2nonc2N)c1CSc1ccccc1	18*	4	-3	x	0	8	2
CC(=O)N(C)C[C@H]1Oc2ncc(-c3cccc(F)c3)cc2C(=O)N([C@H](C)CO)C[C@@H]1C	x	44	x	6	1[16.7 µM]	3[16.7 µM]	x
C[C@H](CO)N1C[C@H](C)[C@@H](CN(C)C(=O)CN2CCOCC2)Oc2ncc(/C=C/c3ccccc3)cc2C1=O	x	-2	x	-13	-13[16.7 µM]	-4[16.7 µM]	x

Compound activity from PubChem BioAssay.
